# Screening results from PubChem.
# This is a sample that favours compounds with a hit; in the whole collection about 2.6% have one here.
# MEKK2 WT-MEK5: raises or lowers MEK5 binding to wildtype human MEKK2 PB1 domain | bead flow cytometry, Alexa488-MEK5 binding to MEKK2 WT; actives lie on both sides | binding response (% of control), % at 10 µM | hit rate 1.1% among 290,000; in the data active = binding response below about 67% or above about 130%
# MEKK3 PB1 HTS: raises or lowers MEK5 binding to the human MEKK3 PB1 domain; Q99759; bead-based flow cytometry, Alexa488-MEK5 binding to MEKK3; actives lie on both sides; 0 = blocked by unlabeled MEK5, 100 = vehicle; binding response (% of control), % at 10 µM; hit rate 1.4% among 290,000; AID 1529;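 active = binding response more than 3 SD above or below the average of its plate-row segment, actives on both sides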;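 also: Alexa488 bead fluorescence after subtracting the streptavidin-only scavenger bead signal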
# Target sequence (Q99759 whole entry, looked up, the tested form may be a part): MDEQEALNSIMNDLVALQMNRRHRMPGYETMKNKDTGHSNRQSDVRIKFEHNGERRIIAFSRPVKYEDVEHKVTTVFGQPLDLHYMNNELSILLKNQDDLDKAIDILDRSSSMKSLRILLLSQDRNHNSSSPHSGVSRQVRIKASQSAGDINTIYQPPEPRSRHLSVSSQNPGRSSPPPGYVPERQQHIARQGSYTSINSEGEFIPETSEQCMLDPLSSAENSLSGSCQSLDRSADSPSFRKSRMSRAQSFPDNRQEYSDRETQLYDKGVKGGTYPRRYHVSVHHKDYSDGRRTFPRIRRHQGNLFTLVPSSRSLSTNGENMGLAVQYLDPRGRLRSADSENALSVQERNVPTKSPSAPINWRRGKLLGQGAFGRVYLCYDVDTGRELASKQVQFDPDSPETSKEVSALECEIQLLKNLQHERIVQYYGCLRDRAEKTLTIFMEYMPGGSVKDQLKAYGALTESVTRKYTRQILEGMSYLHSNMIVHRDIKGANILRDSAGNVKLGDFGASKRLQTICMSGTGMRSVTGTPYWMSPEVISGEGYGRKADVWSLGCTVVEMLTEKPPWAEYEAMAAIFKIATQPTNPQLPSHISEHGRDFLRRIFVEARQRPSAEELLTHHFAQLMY
# MEKK2mut PB1 HTS: signal of MEK5 binding to mutant human MEKK2 PB1 domain | bead flow cytometry, Alexa488-MEK5 binding to MEKK2 mutant | percent response, % at 10 µM | hit rate 0.35% among 290,000 | AID 1530; in the data active = percent response above about 24%, passing the limit was not always enough
# Hep lipid drop: modulators of hepatic lipid droplet formation; AML12 mouse hepatocytes, oleate lipid droplets, BODIPY imaging; inhibition, % at 6.5 µM; hit rate 0.4% among 240,000;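 active = lipid droplet intensity inhibited by at least 50%, with more than 500 cells counted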
#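 System: AML12 hepatocytes (mouse). Probe or stimulus: oleic acid at 100 µM to induce lipid droplet formation. Times: overnight treatment with compound plus oleate. Detection: Image-based BODIPY and DAPI two-channel analysis. Evaluation: percent inhibition of filter-corrected integrated lipid droplet intensity per well.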
# MEKK2wt confirm: raises or lowers MEK5 binding to wildtype human MEKK2, retest; shares compounds with MEKK3 PB1 HTS; bead flow cytometry, Alexa488-MEK5 binding to MEKK2 WT; actives lie on both sides; binding response (% of control), % at 10 µM; hit rate 2.4% among 5,900; in the data active = binding response below about 16% or above about 210%; inactive = in between
# MEKK2mut-MEK5: signal of MEK5 binding to mutant human MEKK2, retest; shares compounds with MEKK3 PB1 HTS; bead flow cytometry, Alexa488-MEK5 binding to MEKK2 mutant; percent response, % at 10 µM; hit rate 2% among 5,900; AID 1893; in the data active = percent response mostly above about 71%, no sharp cut-off; inactive = mostly below about 38%;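 also: higher means compound restores mutant binding toward wildtype level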
# MEKK3-MEK5 inh: MEKK3-MEK5 PB1 inhibition, single concentration confirmation | binding response (% of control), % at 10 µM | shares compounds with MEKK3 PB1 HTS | hit rate 1.8% among 5,900 | bead flow cytometry, Alexa488-MEK5 binding to MEKK3; active compounds read low;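 active = binding response below 72% of control, or above a set upper limit, though filed actives all read lower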;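 also: 100% = DMSO only wells and 0% = binding blocked by excess unlabeled MEK5; lower values mean stronger disruption of MEK5 binding to MEKK3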
# Active calls of the source: *; . = not tested or not shown; + = active, no number; [ ] = another dose, or the depositor's remark.
SMILES,MEKK2 WT-MEK5,MEKK3 PB1 HTS,MEKK2mut PB1 HTS,Hep lipid drop,MEKK2wt confirm,MEKK2mut-MEK5,MEKK3-MEK5 inh
CC1CCCCN1CCCNC(=O)c1ccc(Br)cc1 (stereo not drawn),111,101,2,-2,.,.,.
CCc1ccc(-c2nc(CN3CCC(C(=O)NCCN(CC)c4ccccc4)CC3)c(C)o2)cc1,184*,104,15,.,148,20,106
COc1ccc(NC(=O)c2cccc(OC(F)F)c2)cc1Cl,104,101,8,-3,.,.,.
CCOC(=O)c1cc(CC)sc1NC(=O)c1cc(OC)c(OC)c(OC)c1,141*,119,15,14,105,-7,100
NS(=O)(=O)c1ccc(-c2ccc(/C=C3\C(=O)Nc4ccccc43)o2)cc1,122,98,-1,.,.,.,.
CCOC(=O)C(NC(=O)CC(C)C)(Nc1sc(C)c(CC)c1C#N)C(F)(F)F (stereo not drawn),98,99,-2,-1,.,.,.
Cc1cccc(NC(=O)CCc2nnc3ccc(N4CCC(C)CC4)nn23)n1,106,103,8,-12,.,.,.
O=C(NC1CCCCC1)C(c1cccs1)N(C(=O)c1ccco1)c1ccc2c(c1)OCCO2 (stereo not drawn),91,60*[inhibitor],2,2,90,-3,96
CSc1nc(C)c(C(=O)Nc2ccccc2)c(-c2ccco2)c1C#N,16*[inhibitor],27*[inhibitor],-16,23,98,-1,102
O=C1CCCc2c1[nH]c1ccccc21,104,128*,6,.,107,4,102
O=S(=O)(c1ccccc1)N1CCN(C(=S)Nc2ccc(F)cc2)CC1,103,134*,0,5,100,5,99
COC(=O)c1c(C(=O)OC)c(-c2ccc(Cl)cc2)n2c1CS(=O)(=O)C2,100,103,-3,14,.,.,.
Cc1ccc(NC(=O)c2c3c(nc4ccccc24)CCC3)cc1,84,72*[inhibitor],-2,24,107,5,103
CC1CC(C)(C)NC(=S)N1CCC(=O)N1c2ccccc2CC1C (stereo not drawn),72,69,-14,-6,.,.,.
Cc1ccc(C(=O)NNc2cc(=O)n(C)c(=O)n2C)cc1C,105,142*,0,2,102,-8,102
CCn1ncc(CN2CCCC(C(=O)Nc3cccc(-c4cc5ccccc5[nH]4)c3)C2)c1C (stereo not drawn),161*,108,24*,-4,168,36,113
COC(=O)CCC(=O)OC1(C)C(=O)C=C2C=C(C3CC3)N(Cc3ccc4c(c3)OCO4)C=C2C1=O (stereo not drawn),-7.0*[inhibitor],91,3,-3,91,-2,93
Clc1ccc(/C(Cc2nc3ccccc3[nH]2)=N\Nc2ccccc2)cc1,153*,110,42,-38,138,13,108
O=C(NCCCN1CCOCC1)c1cc(Cl)ccc1[N+](=O)[O-],114,206*,2,15,99,2,100
CNC[C@@H](CC1CCCCC1)NC[C@H](CC(C)C)NCCc1cccc(C(F)(F)F)c1,234*,109,33*,1,159,36,107
CCN1C(=O)/C(=C\C=C2/C=CC=CN2CC)SC1=S,104,105,-1,-24,.,.,.
Cc1c(C(=O)NCc2ccc3c(c2)cc(C)n3C)cccc1[N+](=O)[O-],89,73*[inhibitor],-5,3,98,-10,98
COc1ccc(C2c3[nH]c4ccccc4c3CCN2Cc2cccn2-c2ncccn2)cc1C (stereo not drawn),127,117,2,-10,.,.,.
Cc1ccc(C)c(OCC(=O)Nc2ccc3c(c2)OCO3)c1C,93,105,0,0,.,.,.
Cc1nc(N2CCN(Cc3ccccc3)CC2)c(C#N)c2c1COC(C)(C)C2,97,79*[inhibitor],1,-5,104,-1,100
SMILES,MEKK2 WT-MEK5,MEKK3 PB1 HTS,MEKK2mut PB1 HTS,Hep lipid drop,MEKK2wt confirm,MEKK2mut-MEK5,MEKK3-MEK5 inh
COc1ccccc1C(=O)NCCNC(=O)c1ccc(C)nc1,97,103,5,-28,.,.,.
CC(Cc1ccccc1)N1C(=O)c2cccc([N+](=O)[O-])c2C1=O (stereo not drawn),101,99,-3,1,.,.,.
NS(=O)(=O)c1ccc(CNC(=O)c2cccnc2Cl)cc1,97,97,-1,0,.,.,.
COc1ccccc1CNC(=O)CSc1nnc2ccc(-c3cccnc3)nn12,103,105,171*,6,101,-3,102
N#C/C(=C\c1cn(Cc2ccc(F)cc2)c2ccccc12)C(=O)NCc1ccco1,103,129*,0,0,97,-3,100
CCc1cccc(CC)c1NC(=O)C1CCN(C(=O)c2ccco2)CC1,99,102,2,-20,.,.,.
CCn1c(SCC(=O)N/N=C/C=C/c2ccco2)nnc1-c1ccccc1,106,128*,0,-9,103,4,100
Cc1cccc(N2CCN(C(=O)NC(C)c3ccc(F)c(F)c3)CC2)c1C (stereo not drawn),102,102,4,-2,.,.,.
CC1CCC2(CC1)NC(=O)N(CC(=O)NCc1cccs1)C2=O (stereo not drawn),99,123,3,11,.,.,.
CC(=O)c1ccc(N2Cc3ccccc3C3(CCOCC3)C2=N)cc1,105,108,-1,-1,.,.,.
N#CNC(N)=Nc1cccc(Cl)c1,126,122*,8,0,101,-2,100
O=C(O)C1CCCCC1C(=O)Nc1ccc(Cl)cc1Cl (stereo not drawn),103,107,4,19,.,.,.
COC(=O)c1c(NC(=O)COC(=O)CCc2ccc(S(=O)(=O)N3CCOCC3)cc2)sc2c1CCC2,104,136*,0,-13,95,-8,101
CN(C)CCC(c1ccccc1)c1ccccn1 (stereo not drawn),81,63,2,-10,.,.,.
CSc1cccc(NC(=S)NC(=O)c2cccnc2)c1,95,96,2,13,.,.,.
CCOc1ccc2[nH]c3c(c2c1)CNCC3,158*,102,13,-30,134,23,97
O=C(NCCCN1CCOCC1)c1ccc(Cl)cc1[N+](=O)[O-],107,108,-6,-2,.,.,.
COc1ccc(-c2noc(=O)[nH]2)cc1,100,103,-1,.,.,.,.
N#Cc1sc2nc(C3CC3)cc(-c3ccccc3)c2c1N,100,131*,0,0,104,2,103
Cc1nccn1CCOc1ccccc1Cl,104,110,9,.,.,.,.
COCCn1cc(-c2csc(N)n2)c2ccccc21,101,100,1,.,.,.,.
Cc1ccc(OCC(=O)N/N=C/C=C/c2ccco2)cc1C,97,125,0,-12,.,.,.
